Measurements reported in ChEMBL document CHEMBL2176871, “Development of ligands at γ-aminobutyrric acid type A (GABAA) receptor subtype as new agents for pain relief” (Bioorg Med Chem, 2011).
The source made the active and inactive calls.

How the values were obtained:
[1] = tested on: Mus musculus; assay: Antihyperalgesic activity against streptozotocin-induced hyperalgesia in Swiss albino mouse […] assessed as licking latency time at 30 mg/kg, po after 45 mins by hot plate test (reference value: 9.2 +/- 0.8 secs); format: functional
[2] = tested on: Rattus norvegicus; assay: Antinociceptive activity in Sprague-Dawley rat mononeuropathy pain model assessed as increase in injured paw pressure at 1 mg/kg, po after 15 mins by paw pressure test relative to non-treated control; format: functional
In short: (§1)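 Chronic constriction injury: loose ligatures placed on the common sciatic nerve under chloral hydrate; contralateral sham dissection. Tested 14 days after surgery. Paw pressure applied at 32 g/s; threshold taken as the force causing the first struggle; cut-off 250 g; pretest outliers (<40 g or >75 g) excluded. Oral dosing in 10 ml/kg; read at 15, 30 and 45 min; compared with a CMC-treated group.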

[3] = tested on: Rattus norvegicus; assay: Antinociceptive activity in Sprague-Dawley rat mononeuropathy pain model assessed as increase in injured paw pressure at 1 mg/kg, po after 30 mins by paw pressure test relative to non-treated control; format: functional; in short: as §1
[4] = tested on: Rattus norvegicus; assay: Toxicity in Sprague-Dawley rat mononeuropathy pain model assessed as effect on contralateral paw pressure at 60 mg/kg, po after 45 mins by paw pressure test; format: organism-based; set-up: dose 60 mg/kg, route oral; details: in vivo, 0.75 h
In short: (§2)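 Same sciatic-ligation rat model, 14 days after surgery. Threshold measured on the non-operated contralateral hind paw by analgesimeter at 32 g/s; first-struggle endpoint; 250 g cut-off; pretest rats outside 40–75 g rejected. Compound given po in 10 ml/kg; readings at 15, 30 and 45 min.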

[5] = tested on: Rattus norvegicus; assay: Antinociceptive activity in Sprague-Dawley rat mononeuropathy pain model assessed as increase in injured paw pressure at 10 mg/kg, po after 45 mins by paw pressure test relative to non-treated control; format: functional; in short: as §1
[6] = tested on: Rattus norvegicus; assay: Antinociceptive activity in Sprague-Dawley rat mononeuropathy pain model assessed as increase in injured paw pressure at 1 mg/kg, po after 45 mins by paw pressure test relative to non-treated control; format: functional; in short: as §1
[7] = Displacement of [3H]Ro151788 from GABA(A)/BzR in bovine cerebral cortex membrane; format: cell membranes, Bos taurus
In short: (§3)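 Bovine cerebral cortex membranes in 50 mM Tris-citrate pH 7.4; [3H]flumazenil displacement. Compounds first tested at a fixed 10 µM; Ki determined only when inhibition exceeded 80%, using at least six concentrations. Five experiments run in triplicate; IC50 obtained by iterative curve fitting and converted to Ki with the Cheng–Prusoff equation.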

[8] = tested on: Mus musculus; assay: Anxiolytic-like activity in Swiss albino mouse at 10 to 30 mg/kg, po after 30 mins by light/dark box test; format: functional, organism-based
In short: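 Male Swiss mice tested in a two-compartment light/dark box. Transfers between compartments and time spent in the lit side recorded. Compound given po 30 min before testing, in 10 ml/kg; flumazenil given i.p. for antagonism; 8 mice per group.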

[9] = tested on: Rattus norvegicus; assay: Toxicity in Sprague-Dawley rat mononeuropathy pain model assessed as effect on contralateral paw pressure at 60 mg/kg, po after 15 mins by paw pressure test; format: organism-based; set-up: dose 60 mg/kg, route oral; details: in vivo, 0.25 h; in short: as §2
[10] = tested on: Rattus norvegicus; assay: Toxicity in Sprague-Dawley rat mononeuropathy pain model assessed as effect on contralateral paw pressure at 1 mg/kg, po after 15 mins by paw pressure test; format: organism-based; set-up: dose 1 mg/kg, route oral; details: in vivo, 0.25 h; in short: as §2
[11] = tested on: Rattus norvegicus; assay: Antinociceptive activity in Sprague-Dawley rat mononeuropathy pain model assessed as increase in injured paw pressure at 60 mg/kg, po after 45 mins by paw pressure test relative to non-treated control; format: functional; in short: as §1
[12] = tested on: Mus musculus; assay: Anticonvulsant activity in Swiss albino mouse […] assessed as protection against intraperitoneally administered pentylenetetrazol-induced seizures at 30 mg/kg, po after 30 mins; format: functional
In short: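 Male Swiss albino mice. Compounds given po and PTZ 90 mg/kg injected 30 min later; PTZ was dissolved in 0.9% NaCl saline. Clonic generalized convulsions were recorded over 30 min. Each value is the mean of 10 mice. The methods give the PTZ route as s.c. and the table footnote gives it as ip.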

[13] = tested on: Mus musculus; assay: Antihyperalgesic activity against streptozotocin-induced hyperalgesia in Swiss albino mouse […] assessed as licking latency time at 30 mg/kg, po after 30 mins by hot plate test (reference value: 9.2 +/- 0.8 secs); format: functional
[14] = organism: Bos taurus; assay: Displacement of [3H]Ro151788 from GABA(A)/BzR in bovine cerebral cortex membrane at 10 uM; format: cell membranes; in short: as §3
[15] = tested on: Rattus norvegicus; assay: Toxicity in Sprague-Dawley rat mononeuropathy pain model assessed as effect on contralateral paw pressure at 10 mg/kg, po after 45 mins by paw pressure test; format: organism-based; set-up: dose 10 mg/kg, route oral; details: in vivo, 0.75 h; in short: as §2
[16] = tested on: Rattus norvegicus; assay: Toxicity in Sprague-Dawley rat mononeuropathy pain model assessed as effect on contralateral paw pressure at 60 mg/kg, po after 30 mins by paw pressure test; format: organism-based; set-up: dose 60 mg/kg, route oral; details: in vivo, 0.5 h; in short: as §2
[17] = tested on: Rattus norvegicus; assay: Antinociceptive activity in Sprague-Dawley rat mononeuropathy pain model assessed as increase in injured paw pressure at 30 mg/kg, po after 45 mins by paw pressure test relative to non-treated control; format: functional; in short: as §1
[18] = tested on: Mus musculus; assay: Antihyperalgesic activity Swiss albino mouse […] assessed as licking latency time at 30 mg/kg, po after 60 mins by hot plate test (reference value: 17.9 +/- 1.1 secs); format: functional
In short: (§4)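 Hot plate at 52.5 ± 0.1 °C in non-diabetic male Swiss mice. Latency to licking of fore or hind paws was timed before dosing and every 15 min up to 60 min after oral dosing. Mice with pretest latencies below 12 s or above 18 s were excluded. Cut-off was 45 s.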

[19] = tested on: Rattus norvegicus; assay: Antinociceptive activity in Sprague-Dawley rat mononeuropathy pain model assessed as increase in injured paw pressure at 60 mg/kg, po after 15 mins by paw pressure test relative to non-treated control; format: functional; in short: as §1
[20] = tested on: Rattus norvegicus; assay: Toxicity in Sprague-Dawley rat mononeuropathy pain model assessed as effect on contralateral paw pressure at 10 mg/kg, po after 15 mins by paw pressure test; format: organism-based; set-up: dose 10 mg/kg, route oral; details: in vivo, 0.25 h; in short: as §2
[21] = tested on: Rattus norvegicus; assay: Antinociceptive activity in Sprague-Dawley rat mononeuropathy pain model assessed as increase in injured paw pressure at 60 mg/kg, po after 30 mins by paw pressure test relative to non-treated control; format: functional; in short: as §1
[22] = tested on: Rattus norvegicus; assay: Antinociceptive activity in Sprague-Dawley rat mononeuropathy pain model assessed as increase in injured paw pressure at 10 mg/kg, po after 30 mins by paw pressure test relative to non-treated control; format: functional; in short: as §1
[23] = tested on: Rattus norvegicus; assay: Toxicity in Sprague-Dawley rat mononeuropathy pain model assessed as effect on contralateral paw pressure at 30 mg/kg, po after 45 mins by paw pressure test; format: organism-based; set-up: dose 30 mg/kg, route oral; details: in vivo, 0.75 h; in short: as §2
[24] = tested on: Mus musculus; assay: Antihyperalgesic activity Swiss albino mouse […] assessed as licking latency time at 30 mg/kg, po after 45 mins by hot plate test (reference value: 17.9 +/- 1.1 secs); format: functional; in short: as §4
[25] = tested on: Mus musculus; assay: Antihyperalgesic activity Swiss albino mouse […] assessed as licking latency time at 30 mg/kg, po after 30 mins by hot plate test (reference value: 17.9 +/- 1.1 secs); format: functional; in short: as §4
[26] = tested on: Mus musculus; assay: Antihyperalgesic activity Swiss albino mouse […] assessed as licking latency time at 30 mg/kg, po after 15 mins by hot plate test (reference value: 17.9 +/- 1.1 secs); format: functional; in short: as §4
[27] = tested on: Mus musculus; assay: Antihyperalgesic activity against streptozotocin-induced hyperalgesia in Swiss albino mouse […] assessed as licking latency time at 30 mg/kg, po after 15 mins by hot plate test (reference value: 9.2 +/- 0.8 secs); format: functional
[28] = tested on: Mus musculus; assay: Antihyperalgesic activity against streptozotocin-induced hyperalgesia in Swiss albino mouse […] assessed as licking latency time at 30 mg/kg, po after 60 mins by hot plate test (reference value: 9.2 +/- 0.8 secs); format: functional

## Cc1cnn2c1n[n+]([O-])c1ccc(OCc3ccccc3)cc12
[1]
  Time: 18.8 s
[2]
  Activity: 32.3 g
[3]
  Activity: 34.5 g
[4]
  Activity: 57.2 g
[5]
  Activity: 30.4 g
[6]
  Activity: 30.8 g
[7]
  Ki: 4.66 nM
[8]
  Activity: Active
[9]
  Activity: 59.9 g
[10]
  Activity: 57.3 g
[11]
  Activity: 31.5 g
[12]
  Activity: 10%
[13]
  Time: 17.6 s
[14]
  inhibition: > 80%
[15]
  Activity: 63.5 g
[16]
  Activity: 60.8 g
[17]
  Activity: 35.2 g
[18]
  Time: 17.2 s
[19]
  Activity: 50.1 g
[20]
  Activity: 60.4 g
[21]
  Activity: 40.8 g
[22]
  Activity: 40.1 g
[23]
  Activity: 60.5 g
[24]
  Time: 18.5 s
[25]
  Time: 18.1 s
[26]
  Time: 17.2 s
[27]
  Time: 14.9 s
[28]
  Time: 15.7 s
